Reference: ChEMBL document CHEMBL3046406, “Herbicidal potential of ophiobolins produced by Drechslera gigantea” (2006)
Activity calls are given as the source filed them. The calls are words filed in the database; no cut-off is given here.

Experiments:
Format in all cases: functional
[1] = tested on: Sonchus oleraceus; experiment: Herbicidal activity against Sonchus oleraceus assessed as diameter of leaf necrosis at 50 ug/ml measured after 2 days post-compound treatment by leaf puncture assay
How it was run: (§1)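 Detached leaf segments (about 5 cm) from young greenhouse-grown plants, each with a superficial puncture lesion (0.5 mm) made by glass capillary. Compound dissolved in DMSO, diluted with distilled water (final DMSO 2%), 8 µL droplet applied. Segments held on moist filter paper at 25 °C under continuous fluorescent light (10000 lux). DMSO droplets as control. Necrosis scored visually on a 0–3 scale at day 2.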

[2] = tested on: Sonchus oleraceus; experiment: Herbicidal activity against Sonchus oleraceus assessed as diameter of leaf necrosis at 100 ug/ml measured after 2 days post-compound treatment by leaf puncture assay; how it was run: as §1
[3] = tested on: Sonchus oleraceus; experiment: Herbicidal activity against Sonchus oleraceus assessed as diameter of leaf necrosis at 250 ug/ml measured after 2 days post-compound treatment by leaf puncture assay; how it was run: as §1
[4] = tested on: Diplotaxis erucoides; experiment: Herbicidal activity against Diplotaxis erucoides assessed as diameter of leaf necrosis at 50 ug/ml measured after 2 days post compound treatment by leaf puncture assay; how it was run: as §1
[5] = tested on: Diplotaxis erucoides; experiment: Herbicidal activity against Diplotaxis erucoides assessed as diameter of leaf necrosis at 100 ug/ml measured after 2 days post compound treatment by leaf puncture assay; how it was run: as §1
[6] = tested on: Convolvulus arvensis; experiment: Herbicidal activity against Convolvulus arvensis assessed as diameter of leaf necrosis at 50 ug/ml measured after 2 days post compound treatment by leaf puncture assay; how it was run: as §1
[7] = tested on: Convolvulus arvensis; experiment: Herbicidal activity against Convolvulus arvensis assessed as diameter of leaf necrosis at 100 ug/ml measured after 2 days post compound treatment by leaf puncture assay; how it was run: as §1
[8] = tested on: Convolvulus arvensis; experiment: Herbicidal activity against Convolvulus arvensis assessed as diameter of leaf necrosis at 250 ug/ml measured after 2 days post compound treatment by leaf puncture assay; how it was run: as §1
[9] = tested on: Chenopodium album; experiment: Herbicidal activity against Chenopodium album assessed as diameter of leaf necrosis at 50 ug/ml measured after 2 days post compound treatment by leaf puncture assay; how it was run: as §1
[10] = tested on: Chenopodium album; experiment: Herbicidal activity against Chenopodium album assessed as diameter of leaf necrosis at 250 ug/ml measured after 2 days post compound treatment by leaf puncture assay; how it was run: as §1
[11] = tested on: Chenopodium album; experiment: Herbicidal activity against Chenopodium album assessed as diameter of leaf necrosis at 100 ug/ml measured after 2 days post compound treatment by leaf puncture assay; how it was run: as §1
[12] = tested on: Amaranthus retroflexus; experiment: Herbicidal activity against Amaranthus retroflexus assessed as diameter of leaf necrosis at 50 ug/ml measured after 2 days post compound treatment by leaf puncture assay; how it was run: as §1
[13] = tested on: Amaranthus retroflexus; experiment: Herbicidal activity against Amaranthus retroflexus assessed as diameter of leaf necrosis at 250 ug/ml measured after 2 days post compound treatment by leaf puncture assay; how it was run: as §1
[14] = tested on: Amaranthus retroflexus; experiment: Herbicidal activity against Amaranthus retroflexus assessed as diameter of leaf necrosis at 100 ug/ml measured after 2 days post compound treatment by leaf puncture assay; how it was run: as §1
[15] = tested on: Setaria viridis; experiment: Herbicidal activity against Setaria viridis assessed as diameter of leaf necrosis at 50 ug/ml measured after 2 days post compound treatment by leaf puncture assay; how it was run: as §1
[16] = tested on: Setaria viridis; experiment: Herbicidal activity against Setaria viridis assessed as diameter of leaf necrosis at 100 ug/ml measured after 2 days post compound treatment by leaf puncture assay; how it was run: as §1
[17] = tested on: Setaria viridis; experiment: Herbicidal activity against Setaria viridis assessed as diameter of leaf necrosis at 250 ug/ml measured after 2 days post compound treatment by leaf puncture assay; how it was run: as §1
[18] = tested on: Bromus sterilis; experiment: Herbicidal activity against Bromus sterilis assessed as diameter of leaf necrosis at 250 ug/ml measured after 2 days post compound treatment by leaf puncture assay; how it was run: as §1
[19] = tested on: Avena sterilis subsp. ludoviciana; experiment: Herbicidal activity against Avena sterilis subsp. ludoviciana assessed as diameter of leaf necrosis at 50 ug/ml measured after 2 days post compound treatment by leaf puncture assay; how it was run: as §1
[20] = tested on: Avena sterilis subsp. ludoviciana; experiment: Herbicidal activity against Avena sterilis subsp. ludoviciana assessed as diameter of leaf necrosis at 100 ug/ml measured after 2 days post compound treatment by leaf puncture assay; how it was run: as §1
[21] = tested on: Avena sterilis subsp. ludoviciana; experiment: Herbicidal activity against Avena sterilis subsp. ludoviciana assessed as diameter of leaf necrosis at 250 ug/ml measured after 2 days post compound treatment by leaf puncture assay; how it was run: as §1
[22] = tested on: Diplotaxis erucoides; experiment: Herbicidal activity against Diplotaxis erucoides assessed as diameter of leaf necrosis at 250 ug/ml measured after 2 days post compound treatment by leaf puncture assay; how it was run: as §1
[23] = tested on: Phalaris canariensis; experiment: Herbicidal activity against Phalaris canariensis assessed as diameter of leaf necrosis at 50 ug/ml measured after 2 days post compound treatment by leaf puncture assay; how it was run: as §1
[24] = tested on: Phalaris canariensis; experiment: Herbicidal activity against Phalaris canariensis assessed as diameter of leaf necrosis at 100 ug/ml measured after 2 days post compound treatment by leaf puncture assay; how it was run: as §1
[25] = tested on: Phalaris canariensis; experiment: Herbicidal activity against Phalaris canariensis assessed as diameter of leaf necrosis at 250 ug/ml measured after 2 days post compound treatment by leaf puncture assay; how it was run: as §1
[26] = tested on: Oloptum miliaceum; experiment: Herbicidal activity against Piptatherum miliaceum assessed as diameter of leaf necrosis at 50 ug/ml measured after 2 days post compound treatment by leaf puncture assay; how it was run: as §1
[27] = tested on: Oloptum miliaceum; experiment: Herbicidal activity against Piptatherum miliaceum assessed as diameter of leaf necrosis at 100 ug/ml measured after 2 days post compound treatment by leaf puncture assay; how it was run: as §1
[28] = tested on: Oloptum miliaceum; experiment: Herbicidal activity against Piptatherum miliaceum assessed as diameter of leaf necrosis at 250 ug/ml measured after 2 days post compound treatment by leaf puncture assay; how it was run: as §1
[29] = tested on: Echinochloa crus-galli; experiment: Herbicidal activity against Echinochloa crus-galli (barnyard grass) assessed as diameter of leaf necrosis at 50 ug/ml measured after 2 days post compound treatment by leaf puncture assay; how it was run: as §1
[30] = tested on: Echinochloa crus-galli; experiment: Herbicidal activity against Echinochloa crus-galli (barnyard grass) assessed as diameter of leaf necrosis at 100 ug/ml measured after 2 days post compound treatment by leaf puncture assay; how it was run: as §1
[31] = tested on: Echinochloa crus-galli; experiment: Herbicidal activity against Echinochloa crus-galli (barnyard grass) assessed as diameter of leaf necrosis at 250 ug/ml measured after 2 days post compound treatment by leaf puncture assay; how it was run: as §1
[32] = tested on: Digitaria sanguinalis; experiment: Herbicidal activity against Digitaria sanguinalis (hairy crabgrass) assessed as diameter of leaf necrosis at 50 ug/ml measured after 2 days post compound treatment by leaf puncture assay; how it was run: as §1
[33] = tested on: Digitaria sanguinalis; experiment: Herbicidal activity against Digitaria sanguinalis (hairy crabgrass) assessed as diameter of leaf necrosis at 100 ug/ml measured after 2 days post compound treatment by leaf puncture assay; how it was run: as §1
[34] = tested on: Digitaria sanguinalis; experiment: Herbicidal activity against Digitaria sanguinalis (hairy crabgrass) assessed as diameter of leaf necrosis at 250 ug/ml measured after 2 days post compound treatment by leaf puncture assay; how it was run: as §1
[35] = tested on: Cynodon dactylon; experiment: Herbicidal activity against Cynodon dactylon assessed as diameter of leaf necrosis at 50 ug/ml measured after 2 days post compound treatment by leaf puncture assay; how it was run: as §1
[36] = tested on: Cynodon dactylon; experiment: Herbicidal activity against Cynodon dactylon assessed as diameter of leaf necrosis at 100 ug/ml measured after 2 days post compound treatment by leaf puncture assay; how it was run: as §1
[37] = tested on: Cynodon dactylon; experiment: Herbicidal activity against Cynodon dactylon assessed as diameter of leaf necrosis at 250 ug/ml measured after 2 days post compound treatment by leaf puncture assay; how it was run: as §1
[38] = tested on: Bromus sterilis; experiment: Herbicidal activity against Bromus sterilis assessed as diameter of leaf necrosis at 50 ug/ml measured after 2 days post compound treatment by leaf puncture assay; how it was run: as §1
[39] = tested on: Bromus sterilis; experiment: Herbicidal activity against Bromus sterilis assessed as diameter of leaf necrosis at 100 ug/ml measured after 2 days post compound treatment by leaf puncture assay; how it was run: as §1

With `CC(C)=C[C@H]1C[C@H](C)[C@]2(CC[C@]3(C)C[C@@H]4C(C)=CC(=O)[C@H]4/C(C=O)=C\C[C@H]32)O1` [3-ANHYDRO-6-EPI-OPHIOBOLIN A] the Activity [1] was “inactive”, the Activity [2] was 1 mm and the Activity [3] was 1 mm. The Activity [4] was 2 mm, the Activity [5] was over 3 mm and the Activity [6] was “inactive”. The Activity [7] was “inactive”, the Activity [8] was “inactive” and the Activity [9] was “inactive”. The Activity [10] was 1 mm, the Activity [11] was 1 mm and the Activity [12] was “inactive”. The Activity [13] was “inactive”, the Activity [14] was “inactive” and the Activity [15] was 2 mm. It also gave an Activity [16] of 2 mm, an Activity [17] of 2 mm and an Activity [18] of 1 mm. The Activity [19] was “inactive”, the Activity [20] was “inactive” and the Activity [21] was “inactive”. The Activity [22] was over 3 mm, the Activity [23] was 1 mm and the Activity [24] was 1 mm. It also gave an Activity [25] of 1 mm, an Activity [26] of 1 mm and an Activity [27] of 1 mm. For the same molecule, the Activity [28] was 1 mm, the Activity [29] was 1 mm and the Activity [30] was 1 mm. The Activity [31] was 1 mm, the Activity [32] was “inactive” and the Activity [33] was 1 mm. For the same molecule, the Activity [34] was 1 mm, the Activity [35] was “inactive” and the Activity [36] was “inactive”. For the same molecule, the Activity [37] was “inactive”, the Activity [38] was 1 mm and the Activity [39] was 1 mm.
